Data on 16 molecules can be found in ChEMBL document CHEMBL1138739, “Synthesis, nicotinic acetylcholine receptor binding, and antinociceptive properties of 2'-fluoro-3'-(substituted phenyl)deschloroepibatidine analogues. Novel nicotinic antagonist” (J Med Chem, 2004).

The species named for test [1] is Mus musculus. As to the kind of experiment: Antinociceptive response was determined in mice using spontaneous activity method. It is filed as functional. A digest of the protocol: (§1)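 Mice given 0.9% saline or analogue sc and put in individual photocell activity cages 5 min later. Beam interruptions counted over the next 10 min. ED50 with confidence limits, or percent effect at a single dose.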

For test [2], the species on record is Mus musculus. As to the kind of experiment: Antinociceptive response was determined in mice using hot plate flick method. It is filed as functional. A digest of the protocol:
(§2)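 Mice, 8 per dose, given analogues sc and placed on a 55.0 °C hot plate 5 min later. Two control latencies at least 10 min apart, normally 8–12 s. Endpoint is paw lick or jump. %MPE = [(test − control)/(40 − control)] × 100. ED50 with confidence limits, or percent effect at a single dose.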

For test [3], the species on record is Mus musculus. As to the kind of experiment: Antinociceptive response was determined in mice using hypothermia method. It is filed as functional. The essentials: (§3)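 Rectal temperature in mice by thermistor probe inserted 24 mm, read just before and at several times after sc saline or analogue. ED50 with confidence limits, or change at a single dose.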
The species entered for test [4] is Mus musculus. As to the kind of experiment: Antinociceptive response was determined in mice using tail flick method. It is filed as functional. The essentials: (§4)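 Mice; epibatidine analogues given i.t., tail-flick (D'Amour–Smith) latency read 5 min later. Baseline 2–4 s, 10 s cutoff. %MPE = [(test − control)/(10 − control)] × 100. Eight to twelve mice per dose, at least four doses for dose–response; ED50 with confidence limits, or percent effect at a single dose.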

For test [5], the system named is Mus musculus. The test can be described thus: Antinociceptive response was determined in mice at a dose 15 mg/kg using tail flick method. It is filed as functional. A digest of the protocol: as §4
Test [6] has as its system Mus musculus. The test can be described thus: Antinociceptive response was determined in mice at a dose of 10 mg/kg using hypothermia method. It is filed as functional. The essentials:
as §3

Test [7] deals with Mus musculus. As to the kind of experiment: Antinociceptive response was determined in mice at a dose of 15 mg/kg using hot plate flick method. It is filed as functional. The essentials:
as §2

Test [8] has as its target Neuronal acetylcholine receptor subunit alpha-7 (Rattus norvegicus, UniProt Q05941). The test can be described thus: Inhibition of [125I]-iodo-MLA binding to Nicotinic acetylcholine receptor alpha-7 of rat cerebral cortex. It is filed as tissue-based.
The test system of test [9] is Mus musculus. The test can be described thus: Antinociceptive response was determined in mice at a dose of 10 mg/kg using hot plate flick method. It is filed as functional. A digest of the protocol:
as §2

Test [10] deals with Neuronal acetylcholine receptor; alpha4/beta2 (Rattus norvegicus, UniProt P09483+P12390). The test can be described thus: Inhibition of alpha beta[3H]epibatidine binding to Nicotinic acetylcholine receptor alpha4-beta2 of rat cerebral cortex. It is filed as tissue-based.
Sequence of Neuronal acetylcholine receptor; alpha4/beta2 (P09483 whole entry): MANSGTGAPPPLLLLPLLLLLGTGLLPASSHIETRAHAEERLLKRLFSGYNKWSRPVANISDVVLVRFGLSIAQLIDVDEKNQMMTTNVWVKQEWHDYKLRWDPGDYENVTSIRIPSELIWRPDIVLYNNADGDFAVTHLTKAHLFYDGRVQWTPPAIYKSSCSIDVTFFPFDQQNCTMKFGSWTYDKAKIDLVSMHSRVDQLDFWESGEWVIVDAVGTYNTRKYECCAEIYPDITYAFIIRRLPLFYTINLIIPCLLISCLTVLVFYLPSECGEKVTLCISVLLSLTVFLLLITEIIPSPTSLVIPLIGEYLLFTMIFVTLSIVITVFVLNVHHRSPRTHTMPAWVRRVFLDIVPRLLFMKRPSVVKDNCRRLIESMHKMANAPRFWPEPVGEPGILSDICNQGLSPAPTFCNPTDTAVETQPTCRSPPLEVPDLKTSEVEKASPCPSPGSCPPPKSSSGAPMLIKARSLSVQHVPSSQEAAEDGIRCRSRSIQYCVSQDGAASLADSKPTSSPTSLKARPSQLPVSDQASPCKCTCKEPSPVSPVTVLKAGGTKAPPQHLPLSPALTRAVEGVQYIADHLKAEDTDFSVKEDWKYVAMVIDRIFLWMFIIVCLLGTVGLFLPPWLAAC
Sequence of Neuronal acetylcholine receptor; alpha4/beta2 (P12390 whole entry): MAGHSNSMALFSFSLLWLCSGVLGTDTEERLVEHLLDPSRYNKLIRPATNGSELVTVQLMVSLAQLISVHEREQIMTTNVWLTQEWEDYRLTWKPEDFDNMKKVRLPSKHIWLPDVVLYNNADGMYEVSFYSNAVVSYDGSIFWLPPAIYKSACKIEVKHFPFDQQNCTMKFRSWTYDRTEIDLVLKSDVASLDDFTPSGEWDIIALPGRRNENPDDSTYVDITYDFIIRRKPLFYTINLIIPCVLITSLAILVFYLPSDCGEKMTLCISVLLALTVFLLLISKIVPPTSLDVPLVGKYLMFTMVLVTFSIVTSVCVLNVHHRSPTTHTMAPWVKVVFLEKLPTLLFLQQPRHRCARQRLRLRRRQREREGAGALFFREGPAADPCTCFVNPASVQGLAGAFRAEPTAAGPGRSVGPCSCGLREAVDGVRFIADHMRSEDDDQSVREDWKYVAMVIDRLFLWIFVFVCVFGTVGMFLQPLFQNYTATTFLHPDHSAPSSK
Test [11] concerns Mus musculus. As to the kind of experiment: Antinociceptive response was determined in mice at a dose of 1 mg/kg using hot plate flick method. It is filed as functional.
Test [12] deals with Mus musculus. As to the kind of experiment: Percent effect on the body temperature was measured at a dose of 1 mg/kg. It is filed as functional.
Test [13] relates to Mus musculus. As to the kind of experiment: Percent effect on the body temperature was measured at a dose of 10 mg/kg. It is filed as functional.
Test [14] relates to Mus musculus. The test can be described thus: Antinociceptive response was determined in mice at a dose 10 mg/kg using tail flick method. It is filed as functional. A digest of the protocol: as §4
Test [15] deals with Mus musculus. The test can be described thus: Antinociceptive response was determined in mice at a dose of 10 mg/kg using spontaneous activity method. It is filed as functional. A digest of the protocol: as §1
Test [16] has as its system Mus musculus. The test can be described thus: Percent effect on the body temperature was measured at a dose of 5 mg/kg. It is filed as functional.

SMILES strings stand for the structures. Calls of active or inactive are those of the source. Where only a bound is given, the exact number is not on record here.

Sequence of Neuronal acetylcholine receptor subunit alpha-7 (Q05941 whole entry): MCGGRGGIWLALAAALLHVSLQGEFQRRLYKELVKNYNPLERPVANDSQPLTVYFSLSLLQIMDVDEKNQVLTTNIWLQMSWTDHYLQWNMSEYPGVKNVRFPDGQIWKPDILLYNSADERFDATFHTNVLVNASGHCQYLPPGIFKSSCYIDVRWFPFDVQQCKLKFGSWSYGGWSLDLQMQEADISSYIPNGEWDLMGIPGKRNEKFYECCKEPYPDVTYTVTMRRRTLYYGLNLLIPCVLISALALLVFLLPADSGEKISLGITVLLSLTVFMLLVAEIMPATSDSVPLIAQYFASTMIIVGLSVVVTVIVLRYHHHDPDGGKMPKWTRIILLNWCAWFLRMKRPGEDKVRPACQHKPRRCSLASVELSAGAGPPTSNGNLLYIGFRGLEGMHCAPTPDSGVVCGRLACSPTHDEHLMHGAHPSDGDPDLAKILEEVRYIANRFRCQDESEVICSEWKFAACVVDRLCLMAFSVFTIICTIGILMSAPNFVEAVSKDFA

With `CN1CCC[C@H]1c1cccnc1` [NICOTINE], the ED50 in test [1] worked out at 0.5 mg/kg; in [2], 0.65 mg/kg; in test [3] it was 1 mg/kg; in [4], 1.3 mg/kg.
On to `Fc1ncc(C2CC3CCC2N3)cc1-c1ccccc1` (single isomer, unassigned; (+)), for which the Response was 7% in test [5] and -0.4% in test [6] (10 mg/kg). In addition, the figures for the AD50 in [2] and in test [4] were 2.4 mg/kg and 1 mg/kg, respectively. In [7] (dose 15 mg/kg), this molecule yielded an ED50 of 8 mg/kg. The molecule also had a Ki in [8] of over 2000 nM.
With `Fc1ncc(C2CC3CCC2N3)cc1-c1ccccc1` (stereo in doubt; (-)-5a), in test [9], the 50% effective dose (ED50) stood at 10 mg/kg. Moreover, the Response in test [5] is reported as 5%; in [6] (10 mg/kg), -0.8%. Further, the values for the Ki in test [10] and in [8] were 0.26 nM and over 2000 nM, respectively. The AD50 is 0.7 mg/kg in test [2] and 0.08 mg/kg in [4].
As to `Fc1cccc(-c2cc(C3CC4CCC3N4)cnc2F)c1` (centres undefined), the ED50 in [1] was determined as 0.36 mg/kg; in [2], 3.3 mg/kg; in [3], 1.8 mg/kg; in test [4] it was 3.5 mg/kg. Also, the AD50 stood at 20 mg/kg in [11] and 0.005 mg/kg in [4]. Moreover, the Body temperature in [12] is on record as 0%.
`Fc1ncc(C2CC3CCC2N3)cc1-c1cccc(Cl)c1` (centres undefined): in [9], the median effective dose (ED50) was 14 mg/kg. This molecule registered a Ki in test [10] of 0.07 nM. The molecule further came in with a Body temperature in test [13] of 0%. Also, the Response in [14] is recorded as 3%; in test [15], 15%; in [6], 0%. For the same molecule, the AD50 in test [2] was 0.45 mg/kg; in test [4], 0.01 mg/kg.
With `COc1ccc(-c2cc(C3CC4CCC3N4)cnc2F)cc1` (centres undefined), the ED50 in [9] amounted to 16 mg/kg; in [1], 3.6 mg/kg. In addition, in test [10], the Ki is 0.06 nM. For the same molecule, the Response amounted to 2% in test [14] and 0% in test [6]. The AD50 in [2] came to 0.52 mg/kg; in test [4] it was 0.05 mg/kg. In [12], this molecule showed a Body temperature of 10%.
With `Fc1ccc(C2CC3CCC2N3)cn1` (centres undefined), affinity in test [10] was put at a Ki of 0.02 nM.
Regarding `Nc1ccc(-c2cc(C3CC4CCC3N4)cnc2F)cc1` (centres undefined), the ED50 in test [9] was found to be 10 mg/kg; in test [1], 6 mg/kg. The molecule also registered an inhibition constant (Ki) in test [10] of 0.09 nM. For the same molecule, the Body temperature in [16] is recorded as 0%. In addition, the Response in [14] worked out at 2%; in test [6] it was 0%. Moreover, the results for the AD50 in test [2] and in test [4] were 1.8 mg/kg and 0.005 mg/kg, respectively.
Turning to `Nc1cccc(-c2cc(C3CC4CCC3N4)cnc2F)c1` (centres undefined), the ED50 in [9] came out at 4 mg/kg; in [1], 8.5 mg/kg. The same molecule registered a Ki in test [10] of 0.16 nM. The Body temperature in [16] amounted to 5%. The Response in test [14] came out at 1%; in [6], 0%. For the same molecule, the AD50 came out at 0.82 mg/kg in test [2] and 0.009 mg/kg in test [4].
In the case of `Clc1ccc([C@H]2C[C@@H]3CC[C@H]2N3)cn1` [(-)-EPIBATIDINE], the ED50 in [2] came to 0.004 mg/kg; in test [3], 0.001 mg/kg; in test [4], 0.004 mg/kg.
As to `Fc1ncc(C2CC3CCC2N3)cc1-c1ccccc1` (racemic), the ED50 in test [1] turned out to be 4.7 mg/kg; in test [7] (Mus musculus, read-out: ED50), 4 mg/kg. The Response in [5] is given as 3%; in [6] (10 mg/kg), -0.5%. In addition, the AD50 was determined as 1.2 mg/kg in test [2] and 0.5 mg/kg in [4]. Also, in test [8], the Ki is over 2000 nM.
Turning to `O=[N+]([O-])c1ccc(-c2cc(C3CC4CCC3N4)cnc2F)cc1` (centres undefined), in test [1], the 50% effect level (ED50) was put at a dose of 0.22 mg/kg. Also, the Response in test [14] worked out at 5%. Also, the values for the AD50 in [2] and in test [4] were 0.12 mg/kg and 0.003 mg/kg, respectively. In addition, the Body temperature in test [12] is 0%.
For `COc1cccc(-c2cc(C3CC4CCC3N4)cnc2F)c1` (centres undefined), the ED50 amounted to 8 mg/kg in test [9] and 6 mg/kg in test [1]. In [10], the affinity, expressed as Ki, was 0.12 nM. Also, the Body temperature in test [13] is listed as 0%. The Response in test [14] and in test [6] was 0% throughout. Further, the AD50 in test [2] worked out at 2 mg/kg; in test [4] it was 0.008 mg/kg.
On to `Fc1ccc(-c2cc(C3CC4CCC3N4)cnc2F)cc1` (centres undefined), for which the ED50 in [9] worked out at 15 mg/kg; in [1], 2 mg/kg. Also, the affinity in test [10], expressed as Ki, was 0.02 nM. For the same molecule, the Response in [14] is on record as 2%; in test [6] it was 10%. For the same molecule, the AD50 was found to be 0.23 mg/kg in test [2] and 0.0005 mg/kg in test [4]. For the same molecule, the Body temperature result in test [12] was “inactive”.
For `Fc1ncc(C2CC3CCC2N3)cc1-c1ccc(Cl)cc1` (centres undefined), in [9], the ED50 worked out at 7 mg/kg. In test [10], this molecule came in with a Ki of 0.04 nM. Further, the Body temperature in test [13] is 0%. The Response in test [14] is given as 2%; in test [15] it was 50%; in [6] it was 0%. The AD50 in test [2] was 0.26 mg/kg; in test [4], 0.0003 mg/kg.
Consider `O=[N+]([O-])c1cccc(-c2cc(C3CC4CCC3N4)cnc2F)c1` (centres undefined), for which the ED50 was 20 mg/kg in test [9] and 6.5 mg/kg in test [1]. Besides, in test [10], the affinity corresponds to a Ki of 0.05 nM. In test [16], this molecule returned a Body temperature of 5%. Besides, the figures for the Response in test [14] and in [6] were 3% and 0%, respectively. Also, the AD50 in [2] was 0.13 mg/kg; in [4] it was 0.0005 mg/kg.
